The record followed here is ChEMBL document CHEMBL3259739, “Synthesis and structure-activity relationship of trisubstituted thiazoles as Cdc7 kinase inhibitors” (Eur J Med Chem, 2014).

The target in experiment [1] is T1, TGF-beta receptor type-1 (Homo sapiens) (UniProt P36897).
T1 sequence (whole entry): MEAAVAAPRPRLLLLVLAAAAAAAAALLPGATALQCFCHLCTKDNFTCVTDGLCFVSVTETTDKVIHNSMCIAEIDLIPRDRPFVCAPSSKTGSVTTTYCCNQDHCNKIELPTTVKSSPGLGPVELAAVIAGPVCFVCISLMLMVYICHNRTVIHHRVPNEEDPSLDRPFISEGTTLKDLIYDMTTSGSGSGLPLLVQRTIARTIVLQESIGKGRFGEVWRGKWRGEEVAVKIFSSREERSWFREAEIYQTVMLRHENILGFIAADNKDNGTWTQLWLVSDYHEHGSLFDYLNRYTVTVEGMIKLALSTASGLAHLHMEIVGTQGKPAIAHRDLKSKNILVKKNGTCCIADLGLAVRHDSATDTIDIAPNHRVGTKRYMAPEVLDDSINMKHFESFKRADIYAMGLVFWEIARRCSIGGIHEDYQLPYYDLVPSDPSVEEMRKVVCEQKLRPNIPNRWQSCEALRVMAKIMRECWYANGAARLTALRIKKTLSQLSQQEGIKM
The experiment can be described thus: Inhibition of TGFBR1 (unknown origin) at 1 uM relative to control. Particulars: values are per cent of control. In short, it runs like this:
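KinomeSCAN competitive binding panel of 100 kinases; compounds tested at 1 µM in duplicate; read-out is percent […] control.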

For experiment [2], the target named is RAC-alpha serine/threonine-protein kinase (Homo sapiens) (UniProt P31749). The experiment can be described thus: Inhibition of AKT1 (unknown origin) at 1 uM relative to control; values are per cent of control.
Experiment [3] concerns the target T2, Dual specificity mitogen-activated protein kinase kinase 5 (Homo sapiens) (UniProt Q13163).
T2 sequence (whole entry): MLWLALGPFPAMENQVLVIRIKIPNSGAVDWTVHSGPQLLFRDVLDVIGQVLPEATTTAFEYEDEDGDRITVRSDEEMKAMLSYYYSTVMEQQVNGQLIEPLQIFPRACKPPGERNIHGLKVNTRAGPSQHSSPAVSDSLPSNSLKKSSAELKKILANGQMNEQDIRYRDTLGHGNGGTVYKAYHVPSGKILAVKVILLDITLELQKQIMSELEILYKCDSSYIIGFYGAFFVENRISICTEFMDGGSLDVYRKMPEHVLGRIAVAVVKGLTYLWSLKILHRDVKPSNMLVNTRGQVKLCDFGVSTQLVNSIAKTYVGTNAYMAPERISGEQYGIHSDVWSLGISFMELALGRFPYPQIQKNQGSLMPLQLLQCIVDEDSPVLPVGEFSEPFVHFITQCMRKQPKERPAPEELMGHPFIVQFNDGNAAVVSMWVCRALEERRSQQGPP
The experiment can be described thus: Inhibition of MEK5 (unknown origin) at 1 uM relative to control; values are per cent of control.

The target of experiment [4] is Calcium/calmodulin-dependent protein kinase type II subunit delta (Homo sapiens) (UniProt Q13557). The experiment can be described thus: Inhibition of CAMK2D (unknown origin) at 1 uM relative to control; values are per cent of control.
The target in experiment [5] is Tyrosine-protein kinase BTK (Homo sapiens) (UniProt Q06187). Description: Inhibition of BTK (unknown origin) at 1 uM relative to control; values are per cent of control.
Experiment [6] concerns the target Dual specificity protein kinase CLK1 (Homo sapiens) (UniProt P49759). Description: Inhibition of CLK1 (unknown origin) at 1 uM relative to control; values are per cent of control.
Experiment [7] addresses Epithelial discoidin domain-containing receptor 1 (Homo sapiens) (UniProt Q08345). Description: Inhibition of DDR1 (unknown origin) at 1 uM relative to control; values are per cent of control.
The target in experiment [8] is Dual specificity protein kinase CLK2 (Homo sapiens) (UniProt P49760). The experiment can be described thus: Inhibition of CLK2 (unknown origin) at 1 uM relative to control; values are per cent of control.
For experiment [9], the target named is T3, Cyclin-G-associated kinase (Homo sapiens) (UniProt O14976).
T3 sequence (whole entry): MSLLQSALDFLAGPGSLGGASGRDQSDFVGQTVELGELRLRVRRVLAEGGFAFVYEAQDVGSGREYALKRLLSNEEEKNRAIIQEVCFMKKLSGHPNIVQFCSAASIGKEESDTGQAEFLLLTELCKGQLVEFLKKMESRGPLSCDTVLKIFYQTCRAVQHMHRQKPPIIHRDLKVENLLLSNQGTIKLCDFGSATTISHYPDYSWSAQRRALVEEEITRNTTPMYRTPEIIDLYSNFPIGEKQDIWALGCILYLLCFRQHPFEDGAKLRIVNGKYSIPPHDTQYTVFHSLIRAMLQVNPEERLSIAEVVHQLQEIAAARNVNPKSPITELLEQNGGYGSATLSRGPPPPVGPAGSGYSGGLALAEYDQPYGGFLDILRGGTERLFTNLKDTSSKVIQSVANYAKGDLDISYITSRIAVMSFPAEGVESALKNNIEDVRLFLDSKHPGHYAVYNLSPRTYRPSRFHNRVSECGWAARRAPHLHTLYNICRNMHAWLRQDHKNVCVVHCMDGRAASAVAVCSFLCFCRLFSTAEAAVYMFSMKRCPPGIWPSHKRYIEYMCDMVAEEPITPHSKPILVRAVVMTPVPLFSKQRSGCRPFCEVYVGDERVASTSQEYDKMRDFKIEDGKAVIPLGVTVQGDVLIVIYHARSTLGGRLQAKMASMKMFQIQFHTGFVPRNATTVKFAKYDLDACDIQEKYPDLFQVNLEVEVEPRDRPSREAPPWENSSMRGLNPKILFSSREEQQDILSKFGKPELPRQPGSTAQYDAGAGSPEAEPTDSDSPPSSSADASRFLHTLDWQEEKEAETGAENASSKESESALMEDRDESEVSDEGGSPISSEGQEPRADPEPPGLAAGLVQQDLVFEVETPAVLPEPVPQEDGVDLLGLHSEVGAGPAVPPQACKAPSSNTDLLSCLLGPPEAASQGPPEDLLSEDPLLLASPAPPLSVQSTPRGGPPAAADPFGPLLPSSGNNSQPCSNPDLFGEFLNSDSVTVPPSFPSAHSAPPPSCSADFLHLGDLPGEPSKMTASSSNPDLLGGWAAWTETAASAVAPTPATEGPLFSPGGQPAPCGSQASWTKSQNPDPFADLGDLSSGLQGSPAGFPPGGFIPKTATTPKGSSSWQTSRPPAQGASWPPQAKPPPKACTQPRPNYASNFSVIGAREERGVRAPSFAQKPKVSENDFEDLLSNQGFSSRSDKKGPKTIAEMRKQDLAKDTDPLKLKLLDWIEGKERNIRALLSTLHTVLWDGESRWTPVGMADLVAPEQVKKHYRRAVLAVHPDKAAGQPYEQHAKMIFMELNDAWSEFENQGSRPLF
The experiment can be described thus: Inhibition of GAK (unknown origin) at 1 uM relative to control; values are per cent of control.

The structures appear in SMILES notation.

Dual specificity protein kinase CLK2 (Homo sapiens), sequence (P49760 whole entry, looked up): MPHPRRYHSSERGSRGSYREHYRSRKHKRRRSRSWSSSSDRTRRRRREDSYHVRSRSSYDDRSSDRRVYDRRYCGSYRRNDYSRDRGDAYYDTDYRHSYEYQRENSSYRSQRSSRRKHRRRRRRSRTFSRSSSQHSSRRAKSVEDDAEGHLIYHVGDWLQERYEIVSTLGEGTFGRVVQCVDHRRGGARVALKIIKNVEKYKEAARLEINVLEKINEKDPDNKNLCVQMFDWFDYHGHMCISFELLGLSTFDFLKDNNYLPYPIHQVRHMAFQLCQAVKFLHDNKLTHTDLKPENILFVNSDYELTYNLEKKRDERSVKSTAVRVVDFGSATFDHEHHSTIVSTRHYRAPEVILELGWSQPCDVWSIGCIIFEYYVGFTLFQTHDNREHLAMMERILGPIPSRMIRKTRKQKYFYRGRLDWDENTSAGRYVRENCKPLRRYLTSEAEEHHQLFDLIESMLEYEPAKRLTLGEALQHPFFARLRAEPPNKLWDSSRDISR
Epithelial discoidin domain-containing receptor 1 (Homo sapiens), sequence (Q08345 whole entry, the tested form may be a part): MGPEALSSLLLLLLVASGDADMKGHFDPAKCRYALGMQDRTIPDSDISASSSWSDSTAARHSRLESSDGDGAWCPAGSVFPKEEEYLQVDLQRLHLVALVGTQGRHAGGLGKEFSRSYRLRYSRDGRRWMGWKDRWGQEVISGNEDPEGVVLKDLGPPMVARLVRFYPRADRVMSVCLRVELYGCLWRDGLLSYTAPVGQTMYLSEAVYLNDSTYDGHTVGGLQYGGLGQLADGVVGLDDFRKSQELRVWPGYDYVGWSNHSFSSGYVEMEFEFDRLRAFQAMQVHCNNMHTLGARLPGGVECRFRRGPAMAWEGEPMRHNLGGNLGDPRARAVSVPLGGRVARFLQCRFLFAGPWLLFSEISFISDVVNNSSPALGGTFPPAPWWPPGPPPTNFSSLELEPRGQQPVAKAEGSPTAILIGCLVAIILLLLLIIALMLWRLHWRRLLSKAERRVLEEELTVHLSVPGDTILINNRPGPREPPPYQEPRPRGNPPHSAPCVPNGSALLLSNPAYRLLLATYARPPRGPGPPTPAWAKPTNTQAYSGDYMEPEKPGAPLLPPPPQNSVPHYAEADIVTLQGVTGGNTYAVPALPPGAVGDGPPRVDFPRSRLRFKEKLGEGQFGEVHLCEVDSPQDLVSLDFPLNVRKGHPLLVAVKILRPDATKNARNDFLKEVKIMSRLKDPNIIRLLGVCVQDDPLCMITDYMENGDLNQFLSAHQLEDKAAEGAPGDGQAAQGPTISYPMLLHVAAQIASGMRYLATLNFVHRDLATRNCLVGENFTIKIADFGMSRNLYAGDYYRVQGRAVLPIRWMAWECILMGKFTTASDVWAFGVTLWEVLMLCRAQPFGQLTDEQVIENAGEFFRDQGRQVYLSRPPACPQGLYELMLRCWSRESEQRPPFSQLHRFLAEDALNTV
Calcium/calmodulin-dependent protein kinase type II subunit delta (Homo sapiens), sequence (Q13557 whole entry): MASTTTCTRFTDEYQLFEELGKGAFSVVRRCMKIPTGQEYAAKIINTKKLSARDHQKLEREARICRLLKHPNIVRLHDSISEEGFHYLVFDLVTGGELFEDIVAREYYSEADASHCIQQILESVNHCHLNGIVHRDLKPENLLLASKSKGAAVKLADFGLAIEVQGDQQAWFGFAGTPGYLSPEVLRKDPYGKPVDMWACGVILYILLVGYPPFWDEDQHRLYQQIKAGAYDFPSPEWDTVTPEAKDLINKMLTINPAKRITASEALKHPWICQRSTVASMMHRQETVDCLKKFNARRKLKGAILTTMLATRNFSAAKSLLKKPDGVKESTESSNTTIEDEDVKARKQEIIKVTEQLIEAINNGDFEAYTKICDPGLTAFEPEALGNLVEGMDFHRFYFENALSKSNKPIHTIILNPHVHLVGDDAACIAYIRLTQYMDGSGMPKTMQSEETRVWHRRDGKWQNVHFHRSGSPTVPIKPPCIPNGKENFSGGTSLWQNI
Dual specificity protein kinase CLK1 (Homo sapiens), sequence (P49759 whole entry, looked up, the tested form may be a part): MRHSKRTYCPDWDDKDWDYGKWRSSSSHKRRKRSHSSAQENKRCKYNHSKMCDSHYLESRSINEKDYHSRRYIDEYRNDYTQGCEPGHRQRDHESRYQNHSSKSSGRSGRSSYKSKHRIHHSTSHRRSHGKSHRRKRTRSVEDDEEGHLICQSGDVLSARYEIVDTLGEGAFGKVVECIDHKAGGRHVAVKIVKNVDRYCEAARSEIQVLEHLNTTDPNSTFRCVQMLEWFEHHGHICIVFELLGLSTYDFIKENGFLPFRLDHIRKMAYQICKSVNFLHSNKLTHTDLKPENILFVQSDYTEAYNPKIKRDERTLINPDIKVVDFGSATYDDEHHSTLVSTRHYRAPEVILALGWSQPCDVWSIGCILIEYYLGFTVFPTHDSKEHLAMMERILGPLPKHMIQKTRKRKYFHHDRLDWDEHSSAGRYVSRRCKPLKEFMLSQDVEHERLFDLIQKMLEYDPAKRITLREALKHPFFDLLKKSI
Tyrosine-protein kinase BTK (Homo sapiens), sequence (Q06187 whole entry): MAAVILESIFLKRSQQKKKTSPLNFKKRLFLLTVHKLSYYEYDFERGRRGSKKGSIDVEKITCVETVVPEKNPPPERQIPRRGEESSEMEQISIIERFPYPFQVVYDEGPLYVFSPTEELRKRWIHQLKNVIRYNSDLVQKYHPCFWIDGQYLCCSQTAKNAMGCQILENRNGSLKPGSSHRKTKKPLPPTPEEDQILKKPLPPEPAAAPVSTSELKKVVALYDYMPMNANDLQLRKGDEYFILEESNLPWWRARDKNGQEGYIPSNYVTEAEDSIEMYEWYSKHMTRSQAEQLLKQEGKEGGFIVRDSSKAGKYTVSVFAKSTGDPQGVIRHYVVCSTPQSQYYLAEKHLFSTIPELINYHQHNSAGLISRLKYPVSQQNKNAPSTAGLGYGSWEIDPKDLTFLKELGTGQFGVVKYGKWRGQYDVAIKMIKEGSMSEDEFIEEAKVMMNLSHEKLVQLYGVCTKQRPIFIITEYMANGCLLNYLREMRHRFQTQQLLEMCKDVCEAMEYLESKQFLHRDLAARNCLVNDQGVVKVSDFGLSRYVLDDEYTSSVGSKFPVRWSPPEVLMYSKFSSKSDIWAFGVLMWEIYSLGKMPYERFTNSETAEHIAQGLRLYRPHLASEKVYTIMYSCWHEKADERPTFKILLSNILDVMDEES
RAC-alpha serine/threonine-protein kinase (Homo sapiens), sequence (P31749 whole entry): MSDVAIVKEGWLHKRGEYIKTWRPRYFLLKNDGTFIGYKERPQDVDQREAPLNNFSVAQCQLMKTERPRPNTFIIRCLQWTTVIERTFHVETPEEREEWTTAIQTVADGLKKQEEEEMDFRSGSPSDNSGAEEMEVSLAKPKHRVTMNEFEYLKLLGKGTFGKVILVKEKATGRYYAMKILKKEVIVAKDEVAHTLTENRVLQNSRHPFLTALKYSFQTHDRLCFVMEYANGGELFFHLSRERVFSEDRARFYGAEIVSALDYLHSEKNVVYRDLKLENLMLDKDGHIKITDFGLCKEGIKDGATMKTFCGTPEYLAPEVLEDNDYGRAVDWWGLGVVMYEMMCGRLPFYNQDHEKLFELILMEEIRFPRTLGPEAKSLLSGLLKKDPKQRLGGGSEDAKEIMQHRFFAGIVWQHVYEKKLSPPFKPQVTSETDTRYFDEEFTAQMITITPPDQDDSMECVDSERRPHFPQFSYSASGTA

`CCOC(=O)c1sc(-c2ccncc2)nc1O` registered a residual binding, % of control in experiment [1] of 100%. The residual activity was determined as 75% in [2]; 83% in experiment [3]; 79% in experiment [4]; 92% in experiment [5]; 90% in experiment [6]; 98% in [7]. Also, the figures for the residual activity in experiment [8] and in [9] were 86% and 97%, respectively.

For the compound `NC(=O)c1sc(-c2ccnc(N)n2)nc1-c1ccc(Cl)cc1Cl`, in experiment [1], the residual binding, % of control was 91%. Moreover, the residual activity came out at 80% in experiment [2]; 79% in experiment [3]; 90% in experiment [4]; 75% in experiment [5]; 1.3% in experiment [6]; 80% in experiment [7]. In addition, the figures for the residual activity in [8] and in experiment [9] were 7.9% and 90%, respectively.

In turn, `COc1ccc(-c2nc(-c3ccnc(N)n3)sc2C(N)=O)c(Cl)c1` had a residual binding, % of control in experiment [1] of 72%. The residual activity in experiment [2] was found to be 66%; in experiment [3] it was 80%; in experiment [4], 93%; in experiment [5], 76%; in experiment [6], 2.3%; in [7], 84%. The values for the residual activity in experiment [8] and in [9] were 10% and 88%, respectively.
